Measured values collected from several papers.
Protocols differ between the studies behind these lines.
Target: Non-receptor tyrosine-protein kinase TNK1 (TNK1, Homo sapiens, UniProt Q13470)
One construct used (Q13470 1-666): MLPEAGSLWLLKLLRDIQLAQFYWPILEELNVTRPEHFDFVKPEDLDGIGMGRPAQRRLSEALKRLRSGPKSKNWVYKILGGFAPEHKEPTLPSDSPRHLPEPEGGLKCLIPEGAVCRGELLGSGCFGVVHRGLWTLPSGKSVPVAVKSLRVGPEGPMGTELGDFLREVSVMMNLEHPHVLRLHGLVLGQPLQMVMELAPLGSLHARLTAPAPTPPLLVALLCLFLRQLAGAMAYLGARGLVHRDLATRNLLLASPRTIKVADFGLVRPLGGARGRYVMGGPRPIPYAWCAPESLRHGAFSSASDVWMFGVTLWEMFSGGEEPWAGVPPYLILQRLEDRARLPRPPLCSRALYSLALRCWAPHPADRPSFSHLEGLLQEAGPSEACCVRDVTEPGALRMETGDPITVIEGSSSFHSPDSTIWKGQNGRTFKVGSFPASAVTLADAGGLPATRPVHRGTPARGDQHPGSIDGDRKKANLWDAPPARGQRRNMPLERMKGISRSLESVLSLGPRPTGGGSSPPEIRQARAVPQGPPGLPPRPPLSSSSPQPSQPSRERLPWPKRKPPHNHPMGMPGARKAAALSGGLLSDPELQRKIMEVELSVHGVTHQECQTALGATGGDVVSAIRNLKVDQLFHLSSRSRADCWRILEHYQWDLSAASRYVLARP

Structure (SMILES)	test	conditions	remaining binding
FC(F)(F)Oc1cccc(-c2cnc3ccc(-c4ccncc4)nn23)c1	binding, competition with immobilised ligand	5 µM	88%
COc1cc(-c2cn(C3CCc4c(F)cccc4N(CC(F)(F)F)C3=O)nn2)ccc1-n1cnc(C)c1 (stereo not shown)	cell-free assay, competition with immobilised ligand	1 µM	100%
Cc1cnc(Nc2ccc(C(=O)N3CCC(N4CCCC4)CC3)cc2)nc1-c1cc2ccccc2s1	binding, competition with immobilised ligand	1 µM	13%
C[C@@H]1CCN(c2nccc(-c3cnn4ncccc34)n2)C1	binding	1 µM	100%
O=C(NCC1CCOCC1)c1n[nH]cc1NC(=O)c1c(F)cccc1F	binding, competition with immobilised ligand	1 µM	98%
Cc1c(C(=O)O)cc(-c2ccc(C3CCNCC3)cc2)c2ccc(-c3ccc(C(F)(F)F)cc3)cc12	binding, competition with immobilised ligand	1 µM	100%
c1cnn2ncc(-c3ccnc(N4CCC45COC5)n3)c2c1	binding	1 µM	100%
Nc1ncc2c(n1)-c1c([nH]c3ccc(C#CC4CC4)cc13)CCCC2	binding, competition with immobilised ligand	1 µM	100%
Cn1cc(Cl)c2c(Oc3c(F)cc(Nc4cc(Cl)nc(N)n4)cc3F)ccnc21	cell-free assay, competition with immobilised ligand	0.1 µM	100%
CCN1CCN(Cc2ccc(C(=O)Nc3ccc(C)c(Oc4ccc5c(c4)CC(=O)N5)c3)cc2C(F)(F)F)CC1	binding, competition with immobilised ligand	1 µM	100%
COc1cnc(Nc2cccc(S(N)(=O)=O)c2)nc1N1CCN(c2ccccc2)C(=O)C1	binding, competition with immobilised ligand	1 µM	100%
CN(C)c1nccc(-c2cnc3ncccn23)n1	binding	1 µM	100%
O=C(c1ccc(Nc2nccc(-c3cc4ccccc4s3)n2)cc1)N1CCC(N2CCCC2)CC1	binding, competition with immobilised ligand	1 µM	27%
COc1ncc2cc3ccccc3nc2c1C#N	cell-free assay, competition with immobilised ligand	5 µM	100%
CN(c1nccc(-c2cnn3ncccc23)n1)C1CC1	binding	1 µM	84%
CC1=C(C#N)C(c2ccc3c(c2)c(NC(=O)c2ccccc2C)nn3C)C(C#N)=C(C)N1	cell-free assay, competition with immobilised ligand	1 µM	76%
O=C(NCCCN1CCOCC1)c1ccc(Nc2nccc(-c3cc4ccccc4s3)n2)cc1	binding, competition with immobilised ligand	1 µM	41%
CN(CCCC(F)(F)F)c1nccc(-c2cnn3ncccc23)n1	binding	1 µM	83%
CNC(=O)c1ccc(Nc2ncc(C(F)(F)F)c(NCc3nccnc3N(C)S(C)(=O)=O)n2)cc1	cell-free assay, competition with immobilised ligand	0.1 µM	100%
c1cncc(-c2cccc(Nc3nccc(NC4CCCCC4)n3)c2)c1	binding, competition with immobilised ligand	10 µM	40%
N[C@@H]1CCN(c2nccc(-c3cnn4ncccc34)n2)C1	binding	1 µM	100%
CN1CCN(c2cnc3c(C4CCN(C(=O)c5ccc(OC(F)(F)F)cc5N)CC4)ncnc3c2)CC1	cell-free assay, competition with immobilised ligand	1 µM	100%
